High-throughput results from PubChem BioAssay.
TRPC4 potent = allosterically enhances the mouse TRPC4 cation channel; Q9QUQ5; HEK293 TRPC4beta/mu-opioid, DAMGO EC20, Fluo-4 Ca2+ flux; hits give high values; B-score at 10 µM; hit rate 0.42% among 310,000; AID 2227;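 active = B-score of calcium response area above 5 SD of library B-scores, with initial fluorescence ratio within 5 SD of library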;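 note: B-score of integrated fluorescence ratio over time as area under calcium response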
Target sequence (Q9QUQ5 whole entry, looked up): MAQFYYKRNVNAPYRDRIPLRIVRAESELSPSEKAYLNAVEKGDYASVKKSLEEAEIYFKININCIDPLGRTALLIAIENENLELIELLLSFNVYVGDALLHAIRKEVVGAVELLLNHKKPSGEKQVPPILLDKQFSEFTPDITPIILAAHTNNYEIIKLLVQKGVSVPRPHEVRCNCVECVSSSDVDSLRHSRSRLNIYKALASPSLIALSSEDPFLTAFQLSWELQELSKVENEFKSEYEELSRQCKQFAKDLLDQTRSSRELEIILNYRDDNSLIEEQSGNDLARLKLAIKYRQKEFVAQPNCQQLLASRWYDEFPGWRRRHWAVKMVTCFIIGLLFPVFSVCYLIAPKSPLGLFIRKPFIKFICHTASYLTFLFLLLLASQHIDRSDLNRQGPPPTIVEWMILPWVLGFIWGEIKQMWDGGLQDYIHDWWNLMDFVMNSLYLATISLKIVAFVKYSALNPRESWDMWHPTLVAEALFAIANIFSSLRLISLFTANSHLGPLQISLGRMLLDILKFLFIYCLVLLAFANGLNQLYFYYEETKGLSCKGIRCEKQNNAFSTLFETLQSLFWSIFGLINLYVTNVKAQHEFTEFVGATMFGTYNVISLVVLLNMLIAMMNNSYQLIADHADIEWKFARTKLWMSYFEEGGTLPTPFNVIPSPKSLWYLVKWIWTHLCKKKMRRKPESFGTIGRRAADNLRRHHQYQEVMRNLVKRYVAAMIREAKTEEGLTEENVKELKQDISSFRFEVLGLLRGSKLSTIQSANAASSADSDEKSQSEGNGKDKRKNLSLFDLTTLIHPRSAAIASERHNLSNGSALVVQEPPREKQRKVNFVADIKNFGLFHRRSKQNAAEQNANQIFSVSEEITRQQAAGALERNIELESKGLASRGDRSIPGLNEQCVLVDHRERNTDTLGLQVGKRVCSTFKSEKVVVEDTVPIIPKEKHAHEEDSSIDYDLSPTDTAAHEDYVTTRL
TRPC4 block = blocks the mouse TRPC4 cation channel; Q9QUQ5; HEK293 TRPC4beta/mu-opioid, DAMGO-evoked Fluo4 calcium flux; hits give low values; B-score at 10 µM; hit rate 0.39% among 300,000;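 active = B-score over 3 SD under the library average, no early fluorescence shift, positive overall ratio signal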
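test system = HEK293 cells with stable TRPC4beta plus mu-opioid receptor expression | detection = Fluo4 Ca2+ flux fluorescence | read-out = integrated fluorescence ratio relative to baseline, converted to per-well B score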
TRPC6 inh = mouse TRPC6 channel inhibition; hit rate 1.1% among 310,000; B-score at 10 µM; Q61143; HEK293-TRPC6, membrane potential dye, ACh-evoked depolarization; hits give low values;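 active = B-score under library mean minus 3 SD, initial fluorescence not abnormally high, positive integrated signal ratio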;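 note: B-score derived from integrated fluorescence ratio over the kinetic read; more negative B-score means stronger inhibition of depolarization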
TRPC4 agonist = TRPC4 (mouse) channel activation; B-score at 10 µM; Q9QUQ5; HEK293 TRPC4beta/mu-opioid, Fluo4 calcium fluorescence; hits give high values; hit rate 0.49% among 310,000;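 active = B-score above 5 SD of library B-scores, and initial fluorescence ratio not above library mean plus 5 SD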;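 note: positive B-score marks a calcium rise read as TRPC4 activation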
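Technique: kinetic Fluo4 calcium fluorescence; Test system: TRPC4beta and mu-opioid receptor HEK293 stable cells; Measure: B-scored integrated calcium fluorescence ratio; Benchmarks: low control buffer alone, high control maximal DAMGO; Schedule: 45 min room-temperature Fluo4 loading, 110 s read.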
TRPC6 activator = mouse TRPC6 channel activation; HEK293-TRPC6 membrane potential dye fluorescence; hits give high values; B-score at 10 µM; AID 2550; Q61143; hit rate 0.13% among 310,000;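 active = B-score of the integrated fluorescence ratio above library mean plus 3 SD, and starting fluorescence ratio within library mean plus 5 SD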;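 note: higher score means more depolarization so channel activation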
TRPC4 sel inh 2 = mouse TRPC4 off-target activity of TRPC6 inhibitors, second screen. inhibition, % at 10 µM. AID 2776. HEK293 TRPC4/MOR, membrane potential dye fluorescence; channel activated by saturating DAMGO dose. hit rate 42% among 920. shares compounds with TRPC6 inh;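 active = compounds whose fluorescence signal differed from control wells by over 3 SD, either direction, in both duplicate plates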
TRPC4 spec = selectivity of TRPC6 inhibitors: effect on mouse TRPC4; shares compounds with TRPC6 inh; HEK293 TRPC4/mu-opioid, membrane potential fluorescence; activity change, negative = inhibition, % at 10 µM; hit rate 61% among 920; AID 2777;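 active = rise or fall in signal beyond 3 SD of buffer-only wells in both replicate plates, either sign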;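 note: integrated kinetic ratio of fluorescence range over baseline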
HEK293 MPD ctr 2-1 = parental HEK293 nonspecific activity of TRPC6 inhibitors, second screen; shares compounds with TRPC6 inh; parental HEK293 membrane potential dye fluorescence; maximal acetylcholine challenge after compound addition; signal change vs control, % at 10 µM; hit rate 31% among 920; AID 2779;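 active = membrane potential signal moving either way by over 3 SD of the maximum-effect control, in both duplicate plates, meaning non-specific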
HEK293 MPD ctr-1 = parental HEK293 nonspecific activity of TRPC6 inhibitors; shares compounds with TRPC6 inh; parental HEK293 membrane potential dye fluorescence; membrane potential signal change, % at 10 µM; hit rate 60% among 920; AID 2780;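 active = membrane potential signal shifting up or down by more than 3 SD of buffer-only wells, on both duplicate plates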
HEK293 MPD ctr-2 = parental HEK293 nonspecific activity of TRPC6 modulators. membrane potential dye fluorescence. hit rate 51% among 2,400. AID 488924. membrane potential signal change, % at 10 µM. shares compounds with TRPC6 inh;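 active = membrane potential signal moves up or down beyond 5 SD from buffer-only wells, on both duplicate plates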
HEK293 MPD ctr 2-2 = second counter-screen for TRPC6 modulators: effect in parental HEK293 cells; shares compounds with TRPC6 inh; membrane potential dye fluorescence; after compound, maximal acetylcholine stimulation; inhibition, % at 10 µM; AID 488926; hit rate 14% among 2,400;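 active = membrane potential signal drops by more than 5 SD from the mean control signal, in both duplicate plates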;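 note: plate controls were acetylcholine ECmax control wells for no effect and buffer only wells for full effect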
TRPC4/MOR mod = selectivity of TRPC6 modulators against mouse TRPC4; AID 488927; percent change from control (negative = decrease, positive = increase), % at 10 µM; shares compounds with TRPC6 inh; HEK293 TRPC4/mu-opioid, membrane potential fluorescence; hit rate 69% among 2,400;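 active = membrane potential signal moved up or down beyond 5 SD of buffer control wells, in both duplicate plates, actives on both sides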;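 note: plate controls were assay buffer wells for no effect and DAMGO maximal-effect wells for full effect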
TRPC4/MOR inh 2 = mouse TRPC4 off-target activity of TRPC6 modulators, second screen. shares compounds with TRPC6 inh. HEK293 TRPC4/mu-opioid, membrane potential dye fluorescence; stimulated with maximal-effect DAMGO. inhibition, % at 10 µM. hit rate 55% among 2,400. AID 488928;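 active = drop in membrane potential signal beyond 5 SD of the control wells in both duplicate plates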;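 note: TRPC4 counter screen for TRPC6 hits run under conditions tuned for TRPC6 not TRPC4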
TRPC6 block conf = confirmation of mouse TRPC6 inhibitors | hit rate 43% among 3,300 | HEK293-TRPC6, membrane potential dye, ACh-evoked depolarization | shares compounds with TRPC6 inh | inhibition, % at 10 µM;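 active = fluorescence ratio falls more than 5 SD below the full-stimulation control mean, in both duplicate runs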;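 note: integrated fluorescence ratio of peak minus minimum over baseline after agonist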
TRPC6 act conf = confirmation of mouse TRPC6 activators. HEK293-TRPC6 membrane potential dye fluorescence, FDSS. activation, % at 10 µM. shares compounds with TRPC6 inh. hit rate 11% among 2,800;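 active = ratio signal rise beyond 5 SD above unstimulated control wells' mean, seen in both duplicate runs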;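 note: plate controls were buffer EC0 wells for no effect and acetylcholine ECmax response for full effect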
The depositor's hits bear a star; i = inactive; / = no result shown; + = active, no number. An excerpt weighted towards active compounds, which were near 2.3% of everything screened.

SMILES	TRPC4 potent	TRPC4 block	TRPC6 inh	TRPC4 agonist	TRPC6 activator	HEK293 MPD ctr-2	HEK293 MPD ctr 2-2	TRPC4/MOR mod	TRPC4/MOR inh 2	TRPC6 block conf	TRPC6 act conf	others
CN(C)CCN(Cc1cc2cc3c(cc2nc1Cl)OCO3)C(=O)c1ccco1	i	i	i	i	i	/	/	/	/	/	/
Cc1ccc(-c2nnn(CC(=O)N3CCN(c4ccccc4)CC3)n2)o1	i	i	-5.34*	i	i	i	i	i	i	i	i
COc1ccc(C(=O)C2CCCN(S(=O)(=O)c3ccc(C(C)=O)cc3)C2)c(C)c1 (stereo not drawn)	i	i	i	i	i	/	/	/	/	/	/
CN(C)S(=O)(=O)N1CCN(c2ccccc2Cl)CC1	i	i	i	i	i	/	/	/	/	/	/
COC(=O)c1[nH]c2ccccc2c1NC(=O)CN1CCN(C/C=C/c2ccccc2)CC1	i	i	-7.84*	i	i	/	/	/	/	79.4%*	i	TRPC4 sel inh 2=30.5%*;TRPC4 spec=-16.0%*;HEK293 MPD ctr 2-1=i;HEK293 MPD ctr-1=-176.0%*
CCN(CC)C(=O)CSc1nc2ccccc2c(=O)n1-c1cccc(OC)c1	i	i	-5.9*	i	12.4*	157.5%*	i	36.0%*	i	i	73.0%*
O=C(Nc1ccccc1C(=O)Nc1nnc(C(F)(F)F)s1)c1ccccc1Cl	i	i	-6.51*	i	i	121.0%*	i	25.5%*	54.5%*	55.0%*	/
COc1ccc(-c2nnc3sc(C4CCCCC4)nn23)cc1OC	i	i	i	i	12.5*	144.0%*	i	40.5%*	i	i	85.5%*
Cc1nnc(Nc2ccccn2)c2ccccc12	i	i	-5.69*	i	i	-219.0%*	58.0%*	-36.0%*	45.5%*	63.0%*	i
Cc1ccc(CSCC(=O)N2CCN(c3ccc(F)cc3)CC2)cc1	i	i	i	i	i	/	/	/	/	/	/
Nc1c(-c2ccccc2)cnn1-c1ccccc1	i	i	i	i	i	/	/	/	/	/	/
CN(C)CCC(=O)N1c2ccccc2Sc2ccc(C(F)(F)F)cc21	i	i	-6.26*	i	i	88.0%*	91.5%*	13.5%*	37.5%*	89.0%*	/
Cn1c(=O)c2c(nc(N3CCOCC3)n2CCSc2ncccn2)n(C)c1=O	i	i	-5.62*	i	i	-360.5%*	i	-56.0%*	i	i	i
CCCCC[n+]1cccc2c3ccccc3ccc21	i	i	-9.24*	i	i	-238.0%*	i	-39.0%*	66.0%*	58.5%*	i
CCN(CC)S(=O)(=O)c1ccc(NC(=O)CCC2CCCCC2)cc1	i	i	i	i	i	/	/	/	/	/	/
O=C(COc1ccccc1)NC1CCCCCCC1	39*	i	-5.96*	i	i	102.0%*	i	77.0%*	i	i	/
CCCOc1ccccc1/C=C1\SC(N2CCCCC2)=NC1=O	i	i	i	i	i	/	/	/	/	/	/
COc1ccc(C2NC(=O)c3ccccc3O2)cc1 (stereo not drawn)	i	i	i	i	i	/	/	/	/	/	/
COc1ccccc1N1C(=S)NC2CS(=O)(=O)CC21 (stereo not drawn)	i	i	i	i	i	/	/	/	/	/	/
Cc1ccccc1OCC(O)CN1CCN(CCN2C(=O)c3cccc4cccc(c34)C2=O)CC1 (stereo not drawn)	i	i	-5.23*	i	i	i	i	-18.0%*	82.0%*	59.0%*	i
CC(C)c1ccc(OCC(=O)Nc2cccc3c2CCCC3)cc1	i	i	i	i	i	/	/	/	/	/	/
Cc1ccc(-c2c[n+](CC(=O)Nc3c(C)cccc3C)c3n2CCC3)cc1	i	i	i	i	i	/	/	/	/	/	/
CCCn1c(NCc2ccc3c(c2)OCO3)nc2ccccc21	i	i	-5.24*	i	i	i	i	8.0%*	73.5%*	44.0%*	i
CCC(C)N(CCNC(=O)CC1Oc2ccc(C)cc2NC1=O)C1CCCCC1 (stereo not drawn)	i	i	-8.39*	i	i	/	/	/	/	53.3%*	/	TRPC4 sel inh 2=i;TRPC4 spec=16.6%*;HEK293 MPD ctr 2-1=i;HEK293 MPD ctr-1=12.6%*
CCc1ccc(Nc2n[n+](-c3ccccc3)c(-c3ccc(N(CC)CC)cc3)s2)cc1	i	i	i	i	i	/	/	/	/	/	/
CCn1nc(C)c(CN2CCCC(C(=O)c3cccc(OC(C)C)c3)C2)c1C (stereo not drawn)	i	i	i	i	i	/	/	/	/	/	/
CCn1c(C)[n+](Cc2ccccc2)c2ccc(Cl)cc21	i	i	i	i	i	/	/	/	/	/	/
COc1ccc([N+](=O)[O-])cc1NC(=O)C(C)N1CCCC1 (stereo not drawn)	i	i	-6.1*	i	i	i	85.5%*	i	i	72.0%*	i
